# Compound activity (PubChem BioAssay)
# GSTO1 inh = GSTO1 inhibition, counter-screen for RBBP9 inhibitors. P78417. recombinant GSTO1, activity-based probe fluorescence polarization. inhibition, % at 5.96 µM. 1.1% of 300,000 active. AID 1974;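 active = inhibition above the campaign mean inhibition plus 3 SD, cut at about 35% in these data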;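 also: 0% = GSTO1-1 with DMSO and 100% = wells lacking GSTO1-1 enzyme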
# Apaf1 inhib = blocks human Apaf-1 apoptosome activity; reconstituted apoptosome caspase-3 activity, DEVD-Rh110 fluorescence; inhibition, % at 20 µM; 0.71% of 330,000 active; AID 489030; active = inhibition of at least 40% at 20 µM;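 also: plate controls were DMSO wells for no effect and DEVD-CHO caspase inhibitor wells for full effect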
#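 System: reconstituted apoptosome with Apaf-1, cytochrome c, caspase-9, procaspase-3, dATP; Signal: Rh110 fluorescence intensity; Schedule: 30 min compound preincubation, 50 min activation, room temperature; Reagent: cytochrome c trigger plus (Z-DEVD)2-Rh110 caspase-3 substrate.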
# PAD4 inh = blocks human protein arginine deiminase 4; recombinant PAD4, RCA probe fluorescence polarization; inhibition, % at 6.36 µM; 0.41% of 330,000 active; AID 485272;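 active = percent inhibition above a cutoff equal to the mean of all tested compounds plus 3 SD, cut at about 15% in these data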;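 also: 0% = PAD4 with RCA probe and DMSO and 100% = probe without PAD4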
# Target sequence (Q9UM07 whole entry, looked up): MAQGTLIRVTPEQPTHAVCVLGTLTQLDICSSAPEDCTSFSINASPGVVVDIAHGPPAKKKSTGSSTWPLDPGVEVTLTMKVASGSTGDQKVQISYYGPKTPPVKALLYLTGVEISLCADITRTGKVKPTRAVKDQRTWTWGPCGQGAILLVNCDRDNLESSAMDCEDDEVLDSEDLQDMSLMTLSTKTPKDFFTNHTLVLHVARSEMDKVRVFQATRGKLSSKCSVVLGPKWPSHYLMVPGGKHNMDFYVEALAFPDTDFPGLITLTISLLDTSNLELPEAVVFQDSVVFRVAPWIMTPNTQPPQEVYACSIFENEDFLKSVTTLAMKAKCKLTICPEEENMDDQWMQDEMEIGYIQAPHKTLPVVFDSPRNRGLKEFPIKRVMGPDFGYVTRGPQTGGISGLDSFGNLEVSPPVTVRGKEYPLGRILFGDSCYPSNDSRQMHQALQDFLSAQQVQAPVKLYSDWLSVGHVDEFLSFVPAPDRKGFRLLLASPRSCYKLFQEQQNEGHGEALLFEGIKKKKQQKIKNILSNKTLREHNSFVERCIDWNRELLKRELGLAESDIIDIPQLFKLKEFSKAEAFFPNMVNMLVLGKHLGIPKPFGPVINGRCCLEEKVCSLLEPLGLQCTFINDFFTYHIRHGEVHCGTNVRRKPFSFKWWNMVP
# PRMT1 inh = inhibitors of human PRMT1 | Q99873 | 1.3% of 370,000 active | recombinant PRMT1, activity-based probe fluorescence polarization | AID 652257 | inhibition, % at 2.79 µM;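 active = inhibition above about 21% made by adding two undisclosed values, limit read from the data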
# TDP2 absorb = TDP2 (human) inhibition, absorbance primary screen. recombinant TDP2, T5PNP hydrolysis, p-nitrophenol absorbance 415 nm. inhibition, % at 12.8 µM. 0.34% of 370,000 active. AID 720702;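 active = inhibition above the mean of all tested compounds plus 3 SD, set per campaign, cut at about 25% in these data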;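 also: 0% = DMSO with enzyme and 100% = buffer with substrate but no TDP2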
#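 Incubation: 2 h at 37 °C; Test system: recombinant human TDP2; Quantity: enzyme 120 nM; Read-out basis: percent inhibition; Medium: 50 mM Tris-HCl pH 7.5 with Mg2+, KCl, DTT, BSA; Repeats: single replicate; Compound: 12.8 µM single point, 1% DMSO; Signal: epi absorbance; Reagent: 5 mM T5PNP chromogenic substrate; Benchmarks: no-enzyme high, DMSO-plus-enzyme low.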
# PRMT1 inh conf = PRMT1 (human) inhibition, FP confirmation; 42% of 3,300 active; AID 687036; shares compounds with PRMT1 inh; recombinant His-PRMT1, activity-based probe fluorescence polarization; inhibition, % at 2.79 µM;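 active = mean inhibition across replicates above the hit cutoff derived for the earlier primary screen, cut at about 22% in these data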
# Active calls of the source: *; . = no result shown. This is a sample that favours compounds with a hit; in the whole collection about 2.6% have one here.
SMILES,GSTO1 inh,Apaf1 inhib,PAD4 inh,PRMT1 inh,TDP2 absorb,PRMT1 inh conf
CCSc1ccc(-c2ccco2)nn1,8,0,-1,3,6,.
CC(=O)N/C(=C\c1ccc(C)o1)C(=O)NCc1ccccc1,4,-13,5,-1,8,.
O=C(O)c1ccc2ncsc2c1,6,-23,10,25*,-5,13
O=C(NCc1ccncc1)c1cccc(S(=O)(=O)Nc2ccc(SC(F)F)cc2)c1,-1,-5,13,64*,13,56*
CCOC(=O)CSc1nnc(-c2ccccc2)o1,5,-2,-2,0,-2,.
O=C(/C=C/c1ccco1)NCC1COc2ccccc2O1 (centres undefined),-3,-9,0,33*,-7,16
O=C1C2C3C=CC(CNS(=O)(=O)c4ccccc4[N+](=O)[O-])(O3)C2C(=O)N1c1ccccc1 (centres undefined),-2,-1,-2,76*,-2,42*
Fc1ccc(-c2csc3[n+]2CCS3)cc1,-2,3,0,1,0,.
CCN(CC)CCSC(=O)C(c1ccccc1)c1ccccc1,.,.,.,76*,-8,40*
COc1ccc(-c2nc3c4ccccc4ccn3c2CC2CCCCC2)cc1OC,.,.,.,-1,5,.
CCOC(=O)C1CCN(S(=O)(=O)c2cn(C)c(C)n2)CC1,-1,-7,-2,-2,-8,.
Clc1cccc(Cc2c(-c3ccco3)nc3ccc(Br)cn23)c1,.,.,.,34*,-11,13
O=C1CC(N2CCC(O)(c3ccc(Cl)cc3)CC2)C(=O)N1 (centres undefined),-6,2,1,54*,-14,2
O=C1NC(=S)CN1c1ccccc1,-10,-1,5,65*,0,60*
O=C1NNC(c2ccccc2)=N/C1=C\c1ccco1,22,-19,1,30*,-9,13
Cc1cc(C)cc(-n2nnn(C3C/C(=N/NC(N)=S)C4OCC3O4)c2=S)c1 (centres undefined),-3,8,2,26*,1,5
Cc1cc2ccccc2n1CCNC(=O)c1ccccc1,8,24,9,3,2,.
CCC(=O)Nc1ccc(NC(=S)NC(=O)/C=C/c2ccco2)cc1,1,7,1,8,9,.
COc1ccc2nc(NC(=O)c3ccccc3O)sc2c1,8,19,-4,-5,15,.
COc1cc(OC)c(C2CC(=O)N3CN(c4ccccc4)CSC3=C2C#N)cc1OC (centres undefined),3,6,-3,52*,0,26*
Cc1cccc(-c2nnc(SCC(=O)Nc3ccc(-c4nc5ccc(C)cc5s4)cc3)n2Cc2ccco2)c1,.,.,.,41*,5,1
COc1cccc(CN(C)C(=O)c2ccccc2Sc2ccccc2C#N)c1OC,.,22,.,4,11,.
Cc1cc(C)n(CCc2nc(-c3ccc(C)o3)cs2)n1,0,14,-4,68*,3,34*
CCCc1nnc(NS(=O)(=O)c2ccc(C)cc2)o1,.,.,.,4,-13,.
S=c1[nH]nc(-c2ccc(Cl)cc2)n1/N=C/C=C/c1ccco1,0,14,-2,31*,2,5
SMILES,GSTO1 inh,Apaf1 inhib,PAD4 inh,PRMT1 inh,TDP2 absorb,PRMT1 inh conf
O=C(CSc1nc(O)cc(=O)[nH]1)N1CCCc2ccccc21,-5,-3,5,26*,9,7
COc1cc(-n2nnnc2SC)c(OC)cc1Cl,-5,2,1,6,0,.
CCOC(=O)c1nn(-c2ccccc2C)c(=O)cc1OCC(=O)Nc1cccc(OC)c1,9,26,4,5,-1,.
O=c1c2ccccc2oc2ccc(NCCCn3ccnc3)cc12,-12,10,3,-2,0,.
CCCCNC(=O)C[C@@H]1C(=O)N(Cc2ccc(OC)cc2)C2=CCN(C(=O)OC(C)(C)C)C[C@]21C(=O)OCC,.,.,.,-1,-6,.
Cc1sc2c3ccsc3ccc2[n+]1C,2,-9,14,67*,-5,59*
Cc1cnc(C(=O)Nc2c(-c3ccccc3)[nH][nH]c2=O)cn1,.,.,.,11,-4,.
N#Cc1c(SCC(=O)Nc2nc3ccc(Br)cc3s2)sc2c(O)cc(=O)[nH]c12,-12,23,-20,19,16,.
Cc1ccc(C(=O)COC(=O)c2cnccn2)cc1,8,0,-2,-1,5,.
C[C@H](c1ccccc1)N1C[C@@H](COCc2ccccc2)Oc2cc(N3CC[C@@H](N(C)C)C3)ccc2S1(=O)=O,.,.,.,-2,-3,.
O=C(c1ccc(F)cc1)N1CCN(Cc2ccccc2)CC1,-2,8,5,3,9,.
CC(C)N(C(=S)Nc1cccc(S(=O)(=O)N(C)C)c1)c1ccccc1,4,2,8,5,-7,.
CCOC(=O)c1c(NS(=O)(=O)Cc2ccccc2)sc2c1CCCC2,1,12,0,4,7,.
O=c1ccc2cc3c4c(c2o1)CCCN4CCC3,22,4,4,72*,1,67*
CN(C)c1ccc(/C=N\NC(=S)SCN2C(=O)C3CCC(C)(C2=O)C3(C)C)cc1 (centres undefined),-7,-7,-2,43*,-4,8
C=CCOc1c(Br)cc(CNc2ccc3[nH]c(=O)[nH]c3c2)cc1OCC,-1,3,-5,30*,-12,15
COc1ccc(OC)c(C2CC(=O)N3CN(c4ccccc4F)CSC3=C2C#N)c1 (centres undefined),6,0,3,33*,-5,22*
O=[N+]([O-])c1cc(Cl)c2cccnc2c1O,19,30,-7,7,-3,.
Cc1cc(C(=O)CCC(=O)N(C)CC(=O)Nc2c(Cl)cccc2Cl)c(C)s1,3,2,-4,28*,-3,1
COc1cc(SSc2cc(OC)cc([N+](=O)[O-])c2N)c(N)c([N+](=O)[O-])c1,11,22,2,76*,-11,90*
Cc1ccccc1-c1nc2ccccc2c(=O)n1/N=C/c1ccccc1[N+](=O)[O-],4,11,-7,31*,-8,17
C/C=C/C(=O)N1CCC(C(=O)NC2CCCc3ccccc32)CC1 (centres undefined),.,.,.,-1,1,.
O=C1NC(=O)C(c2ccc(Cl)cc2Cl)N1 (centres undefined),.,.,.,-6,1,.
